Published values collected from several papers.
Compare with care: the assays were run in different laboratories.
Target: Bone morphogenetic protein receptor type-1A (BMPR1A, Homo sapiens, UniProt P36894)

SMILES | read-out | technique | concentration | remaining binding [%]
CCN1CCN(Cc2ccc(C(=O)Nc3ccc(C)c(Oc4ccc5c(c4)CC(=O)N5)c3)cc2C(F)(F)F)CC1 | binding | competition with immobilised ligand | 1 µM | 100
C[C@@H](c1ccc(-n2cnc3c(N)ncnc32)cc1)N1CCc2nn(C)c(Cc3ccccc3)c2C1=O | binding | competition with immobilised ligand | 0.1 µM | 100
COc1cnc(Nc2cccc(S(N)(=O)=O)c2)nc1N1CCN(c2ccccc2)CC1 | binding | competition with immobilised ligand | 1 µM | 100
c1cncc(-c2cccc(Nc3nccc(NC4CCCCC4)n3)c2)c1 | binding | competition with immobilised ligand | 10 µM | 73
O=C(NCCCN1CCOCC1)c1ccc(Nc2ncc(Cl)c(-c3ccc(Cl)s3)n2)cc1 | binding | competition with immobilised ligand | 1 µM | 86
c1cnn2ncc(-c3ccnc(N4CCC45COC5)n3)c2c1 | binding | – | 1 µM | 88
FC(F)(F)Oc1cccc(-c2cnc3ccc(-c4ccncc4)nn23)c1 | cell-free assay | competition with immobilised ligand | 5 µM | 81
O=C(c1ccc(Nc2nccc(-c3cc4ccccc4s3)n2)cc1)N1CCC(N2CCCC2)CC1 | binding | competition with immobilised ligand | 1 µM | 75
O=C(NS(=O)(=O)c1ccc(NCC2CCOCC2)c([N+](=O)[O-])c1)c1ccc(N2CCN(Cc3ccc(C(F)(F)F)cc3-c3ccc(Cl)cc3)CC2)cc1Oc1cnc2[nH]ccc2c1 | cell-free assay | competition with immobilised ligand | 1 µM | 81
N[C@@H]1CCN(c2nccc(-c3cnn4ncccc34)n2)C1 | binding | – | 1 µM | 100
O=C(O)[C@H]1[C@H](Cn2nnc3ccccc3c2=O)CC[C@@H]1C(=O)c1ccc(OCCC2CCOCC2)cc1 | binding | competition with immobilised ligand | 1 µM | 61
Cc1cnc(Nc2ccc(C(=O)N3CCC(N4CCCC4)CC3)cc2)nc1-c1cc2ccccc2s1 | binding | competition with immobilised ligand | 1 µM | 60
CN(c1ccnc(CNc2nc(Nc3ccc4c(c3)CC(=O)N4)ncc2C(F)(F)F)n1)S(C)(=O)=O | binding | competition with immobilised ligand | 1 µM | 89
O=C(NCC1CCOCC1)c1n[nH]cc1NC(=O)c1c(F)cccc1F | binding | competition with immobilised ligand | 1 µM | 89
Cc1cnn2ncc(-c3ccnc(N(C)C)n3)c2c1 | binding | – | 1 µM | 100
COc1cccc(CNC(=O)c2nc3scc(COCc4ccc(C(=O)O)cc4)c3c(=O)[nH]2)c1 | cell-free assay | competition with immobilised ligand | 1 µM | 100
CN(C)c1nccc(-c2cnn3ncccc23)n1 | binding | – | 1 µM | 81
c1ccc(N2CCN(Cc3nc4ccccc4[nH]3)CC2)nc1 | binding | competition with immobilised ligand | 1 µM | 86
C[C@H]1CCN(c2nccc(-c3cnn4ncccc34)n2)C1 | binding | – | 1 µM | 68
CC(=O)N1CCC(c2ccc(C(=O)NC(=N)N)cc2C(F)(F)F)CC1 | binding | competition with immobilised ligand | 1 µM | 100
